Measurements published in ChEMBL document CHEMBL3244057, “Diazepines. 5. Synthesis and biological action of 6-phenyl-4H-pyrrolo[1,2-a][1,4]benzodiazepines” (J Med Chem, 1978).

System: Mus musculus
Experiment: Anticonvulsant activity in po dosed ddY mouse assessed as reduction of pentylenetetrazole-induced seizure
Format: functional
Conditions: not given
Summary of the method: (§1)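 Male ddY mice (18–24 g) were dosed orally with compound suspended in 5% arabic gum, six mice per dose. Three or four doses were chosen from 100, 30, 10, 3, 1, 0.3 and 0.1 mg/kg. ED50 was calculated by the Litchfield-Wilcoxon method. Muscle relaxation was scored on an inclined wooden board, and fighting was induced by electrofootshock.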

| Structure (SMILES) | ED50 [mg/kg] |
| --- | --- |
| Fc1ccccc1C1=NCc2cccn2-c2ccc(Cl)cc21 | 100 |
| Cc1ccc2n1-c1ccccc1C(c1ccccc1)=NC2 | > 100 |
| Cc1ccc2n1-c1ccc(Cl)cc1C(c1ccccc1)=NC2 | 100 |
| Cc1cc2n(c1C)-c1ccccc1C(c1ccccc1)=NC2 | > 100 |
| Cc1ccc2n1-c1ccc([N+](=O)[O-])cc1C(c1ccccc1)=NC2 | ≥ 100 |
| CN1C(=O)CN=C(c2ccccc2)c2cc(Cl)ccc21 [DIAZEPAM] | 0.6 |
| CCc1cc2n(c1C)-c1ccc(Cl)cc1C(c1c(F)cccc1F)=NC2 | 16.6 |
| Cc1cc(C)n2c1CN=C(c1ccccc1Cl)c1cc(Cl)ccc1-2 | 1.4 |

System: Mus musculus
Experiment: Anticonvulsant activity in po dosed ddY mouse assessed as reduction of maximal electroshock-induced seizure
Format: functional
Conditions: not given

| Structure (SMILES) | ED50 [mg/kg] |
| --- | --- |
| Fc1ccccc1C1=NCc2cccn2-c2ccc(Cl)cc21 | > 100 |
| Cc1ccc2n1-c1ccccc1C(c1ccccc1)=NC2 | > 100 |
| Cc1ccc2n1-c1ccc(Cl)cc1C(c1ccccc1)=NC2 | > 100 |
| Cc1cc2n(c1C)-c1ccccc1C(c1ccccc1)=NC2 | > 100 |
| Cc1ccc2n1-c1ccc([N+](=O)[O-])cc1C(c1ccccc1)=NC2 | > 100 |

System: Mus musculus
Experiment: Taming activity in po dosed electrofootshock-induced fighting ddY mouse
Format: functional
Conditions: not given
Summary of the method: as §1

| Structure (SMILES) | ED50 [mg/kg] |
| --- | --- |
| Fc1ccccc1C1=NCc2cccn2-c2ccc(Cl)cc21 | 39 |
| Cc1ccc2n1-c1ccccc1C(c1ccccc1)=NC2 | > 100 |
| Cc1ccc2n1-c1ccc(Cl)cc1C(c1ccccc1)=NC2 | > 100 |
| Cc1cc2n(c1C)-c1ccccc1C(c1ccccc1)=NC2 | > 100 |
| Cc1ccc2n1-c1ccc([N+](=O)[O-])cc1C(c1ccccc1)=NC2 | > 100 |

System: Mus musculus
Experiment: Muscle relaxant activity in po dosed ddY mouse
Format: functional
Conditions: not given
Summary of the method: as §1

| Structure (SMILES) | ED50 [mg/kg] |
| --- | --- |
| Fc1ccccc1C1=NCc2cccn2-c2ccc(Cl)cc21 | > 100 |
| Cc1ccc2n1-c1ccccc1C(c1ccccc1)=NC2 | > 100 |
| Cc1ccc2n1-c1ccc(Cl)cc1C(c1ccccc1)=NC2 | > 100 |
| Cc1cc(C)n2c1CN=C(c1ccccc1F)c1cc(Cl)ccc1-2 | 20.5 |
| Cc1cc2n(c1C)-c1ccccc1C(c1ccccc1)=NC2 | > 100 |
| Cc1cc(C)n2c1CN=C(c1c(F)cccc1F)c1cc(Cl)ccc1-2 | 6.4 |
| Cc1ccc2n1-c1ccc([N+](=O)[O-])cc1C(c1ccccc1)=NC2 | > 100 |
| CN1C(=O)CN=C(c2ccccc2)c2cc(Cl)ccc21 [DIAZEPAM] | 0.6 |

System: Mus musculus
Experiment: Toxicity in po dosed ddY mouse assessed as motor incoordination by rotarod test
Format: organism-based
Conditions: in vivo
Summary of the method: as §1

| Structure (SMILES) | ED50 [mg/kg] |
| --- | --- |
| Cc1cc2n(c1C)-c1ccc(Cl)cc1C(c1ccccc1)=NC2 | > 100 |
| Cc1cc2n(c1C)-c1ccc(Cl)cc1C(c1ccccc1Cl)=NC2 | 40 |
| Fc1ccccc1C1=NCc2cccn2-c2ccc(Cl)cc21 | > 100 |
| Cc1ccc2n1-c1ccc(Cl)cc1C(c1ccccc1F)=NC2 | > 100 |
| Cc1ccc2n1-c1ccccc1C(c1ccccc1)=NC2 | > 100 |
| Cc1ccc2n1-c1ccc(Cl)cc1C(c1ccccc1)=NC2 | > 100 |
| Cc1ccc2n1-c1ccc(Cl)cc1C(c1ccccc1Cl)=NC2 | 100 |
| Cc1cc2n(c1C)-c1ccc(Cl)cc1C(c1ccccc1F)=NC2 | > 100 |
| Clc1ccc2c(c1)C(c1ccccc1Cl)=NCc1cccn1-2 | > 100 |
| Cc1cc(C)n2c1CN=C(c1ccccc1F)c1cc(Cl)ccc1-2 | > 30 |
| Cc1cc2n(c1C)-c1ccccc1C(c1ccccc1)=NC2 | > 100 |
| Cc1cc(C)n2c1CN=C(c1c(F)cccc1F)c1cc(Cl)ccc1-2 | 16.2 |
| Cc1ccc2n1-c1ccc([N+](=O)[O-])cc1C(c1ccccc1)=NC2 | > 100 |
| CCc1cc2n(c1C)-c1ccc(Cl)cc1C(c1ccccc1F)=NC2 | > 100 |
| CN1C(=O)CN=C(c2ccccc2)c2cc(Cl)ccc21 [DIAZEPAM] | 5.4 |
| CCc1cc2n(c1C)-c1ccc(Cl)cc1C(c1ccccc1Cl)=NC2 | 16.2 |
| Clc1ccc2c(c1)C(c1ccccc1)=NCc1cccn1-2 | > 100 |
| CCc1cc2n(c1C)-c1ccc(Cl)cc1C(c1c(F)cccc1F)=NC2 | > 100 |
| Cc1cc(C)n2c1CN=C(c1ccccc1Cl)c1cc(Cl)ccc1-2 | 15.5 |

System: Mus musculus
Experiment: Induction of sedative activity in po dosed ddY mouse assessed as potentiation of thiopental-induced response
Format: functional
Conditions: not given
Summary of the method: as §1

| Structure (SMILES) | ED50 [mg/kg] |
| --- | --- |
| Cc1cc2n(c1C)-c1ccc(Cl)cc1C(c1ccccc1)=NC2 | 21 |
| Cc1cc2n(c1C)-c1ccc(Cl)cc1C(c1ccccc1Cl)=NC2 | 2.6 |
| Fc1ccccc1C1=NCc2cccn2-c2ccc(Cl)cc21 | 5.2 |
| Cc1ccc2n1-c1ccc(Cl)cc1C(c1ccccc1F)=NC2 | 6.9 |
| Cc1ccc2n1-c1ccccc1C(c1ccccc1)=NC2 | 22 |
| Cc1ccc2n1-c1ccc(Cl)cc1C(c1ccccc1)=NC2 | 46 |
| Cc1ccc2n1-c1ccc(Cl)cc1C(c1ccccc1Cl)=NC2 | 2.8 |
| Cc1cc2n(c1C)-c1ccc(Cl)cc1C(c1ccccc1F)=NC2 | 8 |
| Clc1ccc2c(c1)C(c1ccccc1Cl)=NCc1cccn1-2 | 18 |
| Cc1cc(C)n2c1CN=C(c1ccccc1F)c1cc(Cl)ccc1-2 | 2.4 |
| Cc1cc2n(c1C)-c1ccccc1C(c1ccccc1)=NC2 | > 30 |
| Cc1cc(C)n2c1CN=C(c1c(F)cccc1F)c1cc(Cl)ccc1-2 | 0.7 |
| Cc1ccc2n1-c1ccc([N+](=O)[O-])cc1C(c1ccccc1)=NC2 | 5.8 |
| CCc1cc2n(c1C)-c1ccc(Cl)cc1C(c1ccccc1F)=NC2 | 2.2 |
| CN1C(=O)CN=C(c2ccccc2)c2cc(Cl)ccc21 [DIAZEPAM] | 0.3 |
| CCc1cc2n(c1C)-c1ccc(Cl)cc1C(c1ccccc1Cl)=NC2 | 0.6 |
| Clc1ccc2c(c1)C(c1ccccc1)=NCc1cccn1-2 | 44 |
| CCc1cc2n(c1C)-c1ccc(Cl)cc1C(c1c(F)cccc1F)=NC2 | 3 |
| Cc1cc(C)n2c1CN=C(c1ccccc1Cl)c1cc(Cl)ccc1-2 | 0.34 |

System: not listed separately
Experiment: Acute toxicity in po dosed ddY mouse assessed as mortality measured for 2 weeks
Format: organism-based
Conditions: in vivo
Summary of the method: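 Male ddY mice (18–24 g) were dosed orally with compound suspended in 5% arabic gum. Groups of four received 1000 or 2000 mg/kg, and a group of eight received 3000 mg/kg. Deaths were recorded over a 2-week observation period.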

| Structure (SMILES) | LD50 at 336 h [mg/kg] |
| --- | --- |
| Cc1cc(C)n2c1CN=C(c1ccccc1Cl)c1cc(Cl)ccc1-2 | 930 |

System: not listed separately
Experiment: Ratio of compound ED50 to diazepam ED50 for toxicity in po dosed ddY mouse assessed as motor incoordination
Format: organism-based
Conditions: in vivo, read-out: Ratio ED50

| Structure (SMILES) | selectivity ratio |
| --- | --- |
| Cc1cc(C)n2c1CN=C(c1ccccc1Cl)c1cc(Cl)ccc1-2 | 2 |
